The results in this text go back to ChEMBL document CHEMBL5036324 (J Med Chem, 2021).

The structures appear in SMILES notation. Activity calls are given as the source filed them. The calls are words filed in the database; no cut-off is given here.

The target of data set [1] is T1, Toll-like receptor 7 (Homo sapiens) (UniProt Q9NYK1).
T1 sequence (whole entry): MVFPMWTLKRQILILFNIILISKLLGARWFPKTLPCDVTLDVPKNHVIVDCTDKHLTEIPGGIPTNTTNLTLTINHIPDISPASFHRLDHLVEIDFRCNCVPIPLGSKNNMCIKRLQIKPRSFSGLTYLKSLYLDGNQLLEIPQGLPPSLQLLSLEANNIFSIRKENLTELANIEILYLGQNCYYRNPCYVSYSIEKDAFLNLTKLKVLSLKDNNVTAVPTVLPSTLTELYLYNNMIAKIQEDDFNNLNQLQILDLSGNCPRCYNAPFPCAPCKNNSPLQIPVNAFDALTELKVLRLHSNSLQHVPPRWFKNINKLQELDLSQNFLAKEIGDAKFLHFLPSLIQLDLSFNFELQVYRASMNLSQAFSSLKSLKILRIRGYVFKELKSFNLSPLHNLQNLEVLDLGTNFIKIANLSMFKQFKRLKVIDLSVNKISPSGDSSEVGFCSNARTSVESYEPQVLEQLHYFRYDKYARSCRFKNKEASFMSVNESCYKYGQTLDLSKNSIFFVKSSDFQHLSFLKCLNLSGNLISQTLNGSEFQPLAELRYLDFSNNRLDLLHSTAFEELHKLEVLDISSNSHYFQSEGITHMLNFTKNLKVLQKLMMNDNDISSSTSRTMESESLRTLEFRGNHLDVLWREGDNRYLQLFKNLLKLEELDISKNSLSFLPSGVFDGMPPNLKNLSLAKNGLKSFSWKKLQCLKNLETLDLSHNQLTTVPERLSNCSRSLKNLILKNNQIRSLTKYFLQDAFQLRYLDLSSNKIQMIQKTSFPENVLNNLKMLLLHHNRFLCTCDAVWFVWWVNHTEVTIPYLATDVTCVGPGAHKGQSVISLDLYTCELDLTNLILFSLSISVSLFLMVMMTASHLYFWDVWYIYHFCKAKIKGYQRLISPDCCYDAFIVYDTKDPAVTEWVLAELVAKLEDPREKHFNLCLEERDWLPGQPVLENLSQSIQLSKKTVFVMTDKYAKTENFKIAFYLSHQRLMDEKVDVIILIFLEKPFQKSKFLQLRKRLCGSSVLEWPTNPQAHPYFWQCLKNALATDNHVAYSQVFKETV
Briefly: Agonist activity at human TLR7 expressed in HEK-Blue hTLR7 cells assessed as activation of NFkappaB incubated for 6 to 16 hrs by SEAP reporter gene based assay. The settings on record: filed as agonist, time 6-16 hrs. Type of data set: cell-based. An outline of the steps: (§1)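 HEK293-derived SEAP reporter cells stably expressing the matching human TLR (2, 3, 4, 7, 8 or 9), kept under selection antibiotics. SEAP is driven by an NF-κB/AP-1-inducible promoter. HEK-Blue Null2-k (no TLR7/8) serves as the parental line. Cells were given escalating concentrations of stimuli for 6−16 h, then SEAP was read with HEK-Blue detection at 620 nm.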
On the technique in general: In a reporter assay the amount or activity of a reporter protein is the signal.

Data set [2] has as its target T2, Toll-like receptor 8 (Homo sapiens) (UniProt Q9NR97).
T2 sequence (whole entry): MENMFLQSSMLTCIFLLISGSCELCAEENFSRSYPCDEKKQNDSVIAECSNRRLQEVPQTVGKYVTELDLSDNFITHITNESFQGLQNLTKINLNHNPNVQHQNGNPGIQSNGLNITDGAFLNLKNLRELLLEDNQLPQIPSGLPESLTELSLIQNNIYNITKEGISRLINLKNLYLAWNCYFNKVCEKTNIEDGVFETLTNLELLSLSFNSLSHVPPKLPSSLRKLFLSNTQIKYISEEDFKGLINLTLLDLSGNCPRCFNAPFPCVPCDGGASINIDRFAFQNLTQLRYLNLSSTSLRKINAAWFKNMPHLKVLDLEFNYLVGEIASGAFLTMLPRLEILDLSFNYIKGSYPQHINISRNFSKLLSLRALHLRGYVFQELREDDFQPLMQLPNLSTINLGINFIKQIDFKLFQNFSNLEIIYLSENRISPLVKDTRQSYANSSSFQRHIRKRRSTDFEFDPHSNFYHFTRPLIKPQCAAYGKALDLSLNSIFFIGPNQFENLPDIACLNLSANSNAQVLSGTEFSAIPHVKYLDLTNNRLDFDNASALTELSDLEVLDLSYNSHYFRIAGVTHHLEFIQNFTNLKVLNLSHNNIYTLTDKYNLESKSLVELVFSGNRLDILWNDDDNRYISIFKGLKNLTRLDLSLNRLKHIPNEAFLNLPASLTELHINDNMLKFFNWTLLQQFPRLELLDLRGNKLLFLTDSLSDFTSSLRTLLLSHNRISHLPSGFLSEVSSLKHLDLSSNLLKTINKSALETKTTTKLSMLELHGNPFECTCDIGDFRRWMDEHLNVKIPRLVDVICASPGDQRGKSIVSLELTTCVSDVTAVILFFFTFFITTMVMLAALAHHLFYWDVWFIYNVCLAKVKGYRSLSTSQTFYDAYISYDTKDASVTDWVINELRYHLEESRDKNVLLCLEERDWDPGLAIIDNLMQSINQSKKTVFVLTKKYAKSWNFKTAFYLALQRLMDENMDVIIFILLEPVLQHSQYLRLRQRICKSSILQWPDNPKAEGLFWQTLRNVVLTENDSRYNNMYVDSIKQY
Nature of the data set: Agonist activity at human TLR8 expressed in HEK-Blue hTLR8 cells assessed as activation of NFkappaB incubated for 6 to 16 hrs by SEAP reporter gene based assay. Type of data set: cell-based. The settings on record: filed as agonist, time 6-16 hrs. An outline of the steps:
as §1

In data set [3] the target is Toll-like receptor 4 (Homo sapiens) (UniProt O00206). Briefly: Agonist activity at human TLR4 expressed in HEK-Blue hTLR4 cells assessed as activation of NFkappaB incubated for 6 to 16 hrs by SEAP reporter gene based assay. Type of data set: cell-based. Conditions: time 6-16 hrs. An outline of the steps:
as §1

Data set [4] can be described thus: Acute toxicity in BALB/c mouse assessed as decrease in locomotor activity at 15 to 80 mg/kg, ip administered as single dose. Conditions: in vivo, dose 15-80 mg/kg. Type of data set: organism-based.
A short description of data set [5]: Subacute toxicity in BALB/c mouse assessed as splenomegaly at 15 mg/kg, ip administered as single dose. Type of data set: organism-based. Conditions: in vivo. An outline of the steps:
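Subacute toxicity study in BALB/c mice given ip TLR7/8 agonist. Spleens from treated and control groups were weighed and photographed. Body weight was recorded every day.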

Data set [6] is described as follows: Acute toxicity in BALB/c mouse assessed as white discharge from eyes at 15 to 80 mg/kg, ip administered as single dose measured after 24 hrs. Type of data set: organism-based. Conditions: in vivo, dose 15-80 mg/kg.

Sequence of Toll-like receptor 4 (Homo sapiens) (O00206 whole entry): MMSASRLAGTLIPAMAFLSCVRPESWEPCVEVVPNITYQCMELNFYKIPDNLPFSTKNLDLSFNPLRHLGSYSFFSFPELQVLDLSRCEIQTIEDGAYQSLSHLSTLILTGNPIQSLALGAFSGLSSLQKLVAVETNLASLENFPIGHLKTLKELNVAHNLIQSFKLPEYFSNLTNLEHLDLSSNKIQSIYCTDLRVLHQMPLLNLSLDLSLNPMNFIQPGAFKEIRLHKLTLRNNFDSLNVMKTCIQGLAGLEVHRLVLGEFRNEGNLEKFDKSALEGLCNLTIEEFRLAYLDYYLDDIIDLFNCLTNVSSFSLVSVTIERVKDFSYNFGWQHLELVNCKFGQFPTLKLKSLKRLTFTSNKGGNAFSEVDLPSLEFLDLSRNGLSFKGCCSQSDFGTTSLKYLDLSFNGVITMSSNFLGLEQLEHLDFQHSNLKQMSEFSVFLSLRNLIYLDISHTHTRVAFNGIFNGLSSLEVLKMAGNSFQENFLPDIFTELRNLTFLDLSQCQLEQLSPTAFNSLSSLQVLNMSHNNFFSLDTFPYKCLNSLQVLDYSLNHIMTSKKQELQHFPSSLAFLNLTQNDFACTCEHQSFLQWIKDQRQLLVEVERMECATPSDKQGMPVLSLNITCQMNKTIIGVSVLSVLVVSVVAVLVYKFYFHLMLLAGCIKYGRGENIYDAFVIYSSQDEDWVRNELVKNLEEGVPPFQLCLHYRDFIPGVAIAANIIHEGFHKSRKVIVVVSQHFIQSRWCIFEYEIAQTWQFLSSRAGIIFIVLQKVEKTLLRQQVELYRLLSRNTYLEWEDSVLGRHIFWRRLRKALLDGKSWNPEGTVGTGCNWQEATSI

On to `COCCNc1nc(N)nc2ccc(Cc3ccc(CN(C)C)cc3)nc12`, for which the outcome in data set [1] and in data set [2] was Active. In addition, the outcome in data set [3] was inactive. For the same compound, the Activity entry in data set [4] is “Toxic”; in data set [5] it was “Toxic”; in data set [6], “Non-Toxic”.
As to `CCCCNc1nc(N)nc2ccc(Cc3ccc(CN(C)C)cc3)nc12`, the outcome in data set [1] and in data set [2] was Active. In data set [3], the outcome was inactive. Moreover, the Activity entry is listed as “Toxic” in data set [4], “Toxic” in data set [5] and “Non-Toxic” in data set [6].
